The values below come from publication PMC3248652 (International Journal of Biological Sciences, 2011).

Entries after “also recorded” stand apart in the source; their conditions may differ. Where two headings read alike, the source gives them in different places. Non-standard residues stand in square brackets, D forms with d.

Data set [1] deals with CXCR4 (primary human T cells). The experiment in a line: CXCL12-induced T cell Transwell chemotaxis. Particulars: CXCL12 10nM, 5 h 37°C, mean ±SEM of three experiments. It is filed as cell-based.
Data set [2] has as its system obese mice. The settings on record: ref [24], cited from earlier work.
For data set [3], the system named is GHS-R. The settings on record: cited from earlier work.
Data set [4] concerns CXCR4 (GHOST-CXCR4 cells). Briefly: Fluorokine. Type of data set: binding.
Data set [5] concerns CXCR4 (primary human T cells). Briefly: CXCL12-induced intracellular calcium mobilization in primary human T cells. It is filed as cell-based. The settings on record: Fura-2AM, CXCL12 10nM. Put shortly: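 Human T cells were enriched from Ficoll-isolated PBMCs on T-cell enrichment columns, loaded with Fura-2-AM, and washed. They were then pretreated 20 min with the test compound at various concentrations. CXCL12 was added to 10nM final. Ca++ release was monitored in a luminescence spectrometer (ex 340 and 380 nm, em 510 nm) and expressed as the 340/380 ratio. At least three experiments were run.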
On the technique in general: A change in cytosolic calcium serves as a functional read-out for many receptors and channels.

Data set [6] relates to CXCR4. Briefly: CXCR4 binding and activity, overall statement. The settings on record: T cells and PBMCs; summary statement. It is filed as cell-based, human.
Data set [7] relates to ERK activation (activated human T cells). The experiment in a line: CXCL12-induced ERK phosphorylation. Type of data set: cell-based. Put shortly: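 About 10 million activated T cells per 0.5 ml per treatment, pretreated with test compound (20µM) for 30 min at 37°C. CXCL12 was then added to 10nM final. Cells were washed, harvested and lysed in RIPA buffer with protease and phosphatase inhibitors at 1, 3 and 10 min. Protein was measured by Bradford. 30μg lysate was run on 4-20% SDS-PAGE, blotted to nitrocellulose, and phospho-ERK detected by ECL.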

For data set [8], the system named is HIV1-IIIB (CXCR4 tropic). Briefly: HIV1-IIIB propagation in activated PBMCs. Type of data set: cell-based, HIV-1. The settings on record: activated human PBMCs. Put shortly:
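PBMCs were activated 3 days with PHA 5μg/ml and IL-2 10 units/ml, then washed into cRPMI at 10^6/ml. Cells were pretreated 30 min at 37°C with the test compound and infected with HIV1-IIIB (10ng/ml p24) for 3 h. Cells were washed, replated at 500,000/ml in triplicate, and compound re-added. Supernatant p24 was measured by ELISA on days 3, 6 and 9 and expressed as % of virus-only control. Three donors were used.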

Data set [9] relates to breast carcinoma. Particulars: ref [20]; cited from earlier work.
Data set [10] has as its system CXCR4. Particulars: ref [15]; cited from earlier work.
Data set [11] deals with glioma cell invasion. The settings on record: ref [6]; cited from earlier work.
For data set [12] the following is noted: ref [22]; cited from earlier work.
Data set [13] deals with pancreatic carcinoma. The settings on record: ref [21]; cited from earlier work.
Data set [14] deals with CXCR4 mediated HIV viral entry. Particulars: ref [19]; cited from earlier work.
[15] abbreviates: obese mice, repeated administration.

For H-H[dW][dK]W[dF]K-NH2 [DLS], in data set [1], the “effect on CXCL12-induced T cell migration” value is reported as “marked dose dependent inhibition; also recorded: inhibits CXCL12 induced activated T cell chemotaxis”. In [2] (setting [15]), the body weight result is “reduce body weight in obese mice”; the “glycemic control and insulin resistance” value is “improve their glycemic control and insulin resistance”. Besides, in data set [2] (obese mice), the muscle mass result was “without affecting the muscle mass” and the “size of abdominal fat pads” value is given as “reduced the size of abdominal fat pads”. In data set [2] (rodent models), the adverse side effects result is listed as “without any adverse side effects”. Besides, the “activity at GHS-R” value in data set [3] (ref [8], [9]) is “selective GHS-R antagonist”. The “effect on chemokine ligand binding” value in data set [4] (1/4/16 μg DLS, 30 min 37°C, flow cytometry MFI) is on record as “blocks chemokine ligand binding to receptor-positive cells”. For the same compound, the “amount required for the observed inhibition of CXCL12 binding” value in data set [4] (GHOST-CXCR4 cells, flow cytometry, AMD3100 data not shown) is given as “microgram quantities”. In addition, the “effect on CXCL12-induced calcium flux” value in data set [5] is on record as “markedly inhibited in a dose dependent fashion; also recorded: partially inhibits CXCL12-induced Ca++ release; also recorded: modest inhibition of calcium mobilization”. Moreover, the “effect on CXCL12 binding and activity through CXCR4” value in data set [6] is “block CXCL12 binding and activity through CXCR4; also recorded: modestly inhibit the binding and activity of CXCR4 receptor in human T cells”. In addition, the “effect on ERK activation in response to CXCL12” value in [7] (DLS 20μM, 30 min 37°C, CXCL12 10nM, Western blot) was “very modestly blocks ERK activation”. Further, in data set [8], the “effect on CXCR4-mediated HIV-1 entry and propagation” value was “partially blocks CXCR4-mediated HIV-1 entry and propagation”.
For the compound H-H[dW]AW[dF]K-NH2 [GHRP-6], in data set [3] (ref [9]), the “activity at GHS-R” value is on record as “GHS-R agonist”.
With `c1cc(CN2CCCNCCNCCCNCC2)ccc1CN1CCCNCCNCCCNCC1` [AMD3100], the “effect on metastasis of breast carcinoma” value in [9] was “blocks”. Besides, the CXCR4 blocking result in [10] was “potent CXCR4 [15] blocking agent”. In addition, the “effect on glioma cell invasion” value in data set [11] is “blocks glioma cell invasion”. Also, the “effect on allergy and collagen induced arthritis” value in [12] was “decreases allergy and collagen induced arthritis”. For the same compound, the “effect on metastasis of pancreatic carcinoma” value in data set [13] is “blocks”. Besides, the “effect on CXCR4 mediated HIV viral entry” value in data set [14] is reported as “block CXCR4 mediated HIV viral entry”. In addition, in [7] (activated human T cells, 10^-6M AMD3100, data not shown), the “block of ERK activation after CXCL12 treatment” value came out at 80%.
